Assay results of several laboratories.
Compare with care: the assays were run in different laboratories.
Target: Serine/threonine-protein kinase 4 (STK4, Homo sapiens, UniProt Q13043)
Residues used in one study (Q13043 1-487): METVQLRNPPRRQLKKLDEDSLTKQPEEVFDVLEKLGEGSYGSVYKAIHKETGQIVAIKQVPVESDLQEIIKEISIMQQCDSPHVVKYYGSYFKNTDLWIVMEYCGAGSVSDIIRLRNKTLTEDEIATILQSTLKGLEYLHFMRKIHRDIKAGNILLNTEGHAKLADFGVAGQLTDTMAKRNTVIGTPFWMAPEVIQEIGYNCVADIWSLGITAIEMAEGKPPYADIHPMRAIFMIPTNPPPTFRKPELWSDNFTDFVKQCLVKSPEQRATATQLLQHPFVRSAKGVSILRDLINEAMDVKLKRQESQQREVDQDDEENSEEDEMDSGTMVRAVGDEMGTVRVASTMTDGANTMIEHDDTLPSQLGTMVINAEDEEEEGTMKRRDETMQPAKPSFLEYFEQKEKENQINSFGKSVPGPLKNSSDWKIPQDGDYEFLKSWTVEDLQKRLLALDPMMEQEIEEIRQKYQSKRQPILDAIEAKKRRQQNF

SMILES | test | conditions | quantity | value
O=c1[nH]c2ccccc2n1C1CCN(Cc2ccc(-c3[nH]c4cc5ncnc5cc4nc3-c3ccccc3)cc2)CC1 | cell-free assay | 0.5 µM | remaining signal | 95.2%
Cc1nn(C)cc1-c1nc2c(N3CCN(Cc4ccc(Cl)cc4)CC3)c(Cl)cnc2[nH]1 | binding, competition with immobilised ligand | 1 µM | remaining binding | 100%
Cn1cc(-c2cc(F)cc(N3CCn4c(cc5c4CCCC5)C3=O)c2CO)cc(Nc2ccc(N3CCN(C4COC4)CC3)cn2)c1=O | enzyme activity, inhibitor | 0.1 µM | inhibition | 13%
CC(C)(C)c1cc(C=C(C#N)C#N)cc(Br)c1O | enzyme activity, inhibitor | 0.5 µM | remaining activity | 90.5%
Cn1cc(-c2cccc(N3CCc4c(sc5c4CC(C)(C)C5)C3=O)c2CO)cc(Nc2ccncn2)c1=O | enzyme activity, inhibitor | 1 µM | inhibition | -4%
Nc1ncc(-c2nc(N3CCOCC3)nc(N3CCOCC3)n2)c(C(F)F)n1 | binding, competition with immobilised ligand | 10 µM | remaining binding | 86%
NC(=O)c1cccc(-c2c[nH]c3ncnc(N4CCOCC4)c23)c1 | thermal stability, DSF | 20 µM | ΔTm | > 8 °C
C#Cc1n[nH]c2c(-c3cn(C(C)c4ccccn4)c(=O)[nH]c3=O)cc(F)cc12 (stereo not drawn) | enzyme activity, inhibitor | 1 µM | inhibition | 3.7%
COc1ncccc1-c1cnn2ccc(N3CCN(C(=O)OC(C)C)CC3)nc12 | binding, competition with immobilised ligand | 1 µM | remaining binding | 40%
C#Cc1n[nH]c2c(-c3cn([C@@H](C)c4ccccc4)c(=O)[nH]c3=O)cc(F)cc12 | enzyme activity, inhibitor | 0.1 µM | inhibition | -0.9%
Clc1cccc(-c2c[nH]c3nccc(N4CCOCC4)c23)c1 | thermal stability, DSF | 20 µM | ΔTm | > 8 °C
Cn1cncc1[C@](O)(COc1ccc(C#N)cc1-c1ccc(OC(F)(F)F)cc1)c1ccc(C#N)cc1 | cell-free assay, competition with immobilised ligand | 1 µM | remaining binding | 86%
